Reference: paper PMC4917231 (MedChemComm, 2016)
pEC50: −log10 of the molar value.

Tests used:
[1] = Tissue distribution study in mice after IP dosing; format: in vivo; details: 20 mg/kg IP
Outline: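 Non-tumour-bearing mice received a single IP dose of test compound at 20 mg kg⁻¹, given as a 1 mg ml⁻¹ formulation in 10:10:80 DMSO:Tween80:water. Compound residence in tissues was followed after dosing.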

[2] = test system: Raji Burkitt B-cell lymphoma; experiment: 96h MTT assay using Raji Burkitt B-cell lymphoma; format: cell-based; details: Homo sapiens, Raji cells

Row | Compound | detectability in tissues seven days after IP administration [1] | pEC50 [2]
1 | CC(C)Cc1nn(C)c(=O)c2c(SCCCO)n(Cc3ccc(C#CCCCOc4ccc(C[C@H](N)C(=O)O)cc4)c4ccccc34)cc12 [Compound 10] | detectable in all tissues | –
2 | CC(C)Cc1nn(C)c(=O)c2c(SCCCO)n(Cc3ccc(NCCCCCNC(=O)[C@@H](N)CCC(N)=O)nc3)cc12 [Compound 12] | – | ~7.00
